From ChEMBL document CHEMBL1153560, “In vitro activities of doripenem and six comparator drugs against 423 aerobic and anaerobic bacterial isolates from infected diabetic foot wounds” (2008) come the findings set out here.

This assay concerns Clostridium perfringens. The assay can be described thus: Antibacterial activity against Clostridium perfringens isolated from patient with diabetic foot infection assessed as percent resistant isolates after 44 to 48 hrs by agar dilution method. The format is functional. Summed up: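 Agar dilution per CLSI M11-A7. Twofold drug dilutions made on the test day and added to molten agar. Replicator-applied inoculum of 10^5 CFU/spot. Drug-free control plates inoculated before and after each drug set. Incubation at 37°C for 44 to 48 h, anaerobic chamber. MIC taken as the lowest concentration giving no growth or a marked change in growth versus controls.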
In general terms: In agar dilution, organisms are placed on agar that contains the substance at set levels.

For `CCC[C@@H]1C[C@@H](C(=O)N[C@@H]([C@H]2O[C@H](SC)[C@H](O)[C@@H](O)[C@H]2O)[C@H](C)Cl)N(C)C1` [CLINDAMYCIN], the Activity was 0%.

On to `C[C@@H](O)[C@H]1C(=O)N2C(C(=O)O)=C(S[C@@H]3CN[C@H](CNS(N)(=O)=O)C3)[C@H](C)[C@H]12` [DORIPENEM], for which the Activity turned out to be 0%.

Consider `C[C@@H](O)[C@H]1C(=O)N2C(C(=O)O)=C(S[C@@H]3CN[C@H](C(=O)Nc4cccc(C(=O)O)c4)C3)[C@H](C)[C@H]12` [ERTAPENEM], for which the Activity was 0%.

For `C[C@@H](O)[C@H]1C(=O)N2C(C(=O)O)=C(SCCNC=N)C[C@H]12` [IMIPENEM ANHYDROUS], the Activity is 0%.

For the molecule `C[C@@H](O)[C@H]1C(=O)N2C(C(=O)O)=C(S[C@@H]3CN[C@H](C(=O)N(C)C)C3)[C@H](C)[C@H]12` [MEROPENEM], the Activity was 0%.

As for `Cc1ncc([N+](=O)[O-])n1CCO` [METRONIDAZOLE], the Activity is 0%.
